# Experimental data: ChEMBL document CHEMBL3352559, “Synthesis and pharmacological investigation of aralkyl diamine derivatives as potential triple reuptake inhibitors” (Eur J Med Chem, 2014)
# pIC50: −log10 of the molar value.
# Key:
# [1] = Ratio of drug level in Sprague-Dawley rat brain to plasma at 0.5 mg/kg iv after 2 hrs; type: ADME, organism-based; parameters: dose 0.5 mg/kg, route intravenous; conditions: read-out: BPR
# [2] = target: Adrenergic receptor alpha-1 (Homo sapiens) (UniProt P35348+P25100+P35368); assay: Displacement of [3H]prazosin from alpha1-adrenergic receptor (unknown origin) at 10 uM relative to control
# Procedure, shortened: (§1)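 Outsourced CNS receptor panel (55 binding assays); compound tested at 10 μM in primary radioligand binding; specific binding inhibition expressed relative to control, with >50% inhibition taken as a significant effect.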
# [3] = test system: Salmonella typhimurium; assay: Mutagenic activity in Salmonella typhimurium TA98 assessed as number of reversion mutation at 1000 ug/plate; type: toxicity, organism-based; conditions: salmonella enterica subsp. enterica serovar typhimurium
# Procedure, shortened: (§2)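 Ames reversion test in Salmonella typhimurium TA98 and TA100, with and without rat liver S9 metabolic activation. Compound was dissolved in DMSO and added at 3–5000 μg/plate. Each dose, vehicle and positive control was plated in triplicate, and revertant colonies were counted.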
# [4] = test system: Salmonella typhimurium; assay: Mutagenic activity in Salmonella typhimurium TA98 assessed as number of reversion mutation at 100 ug/plate; type: toxicity, organism-based; conditions: salmonella enterica subsp. enterica serovar typhimurium; procedure, shortened: as §2
# [5] = test system: Rattus norvegicus; assay: Apparent volume of distribution during terminal phase in Sprague-Dawley rat at 0.5 mg/kg, iv; type: ADME, organism-based; parameters: dose 0.5 mg/kg, route intravenous; conditions: in vivo
# Procedure, shortened: (§3)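 Male SD rats, fasted overnight until 6 h post-dose. PO group received single 2 mg/kg with heparinized blood sampled at 5, 15, 30 min, 1, 2, 4, 8, 24 h. IV group received single 0.5 mg/kg via femoral vein with sampling at 5, 15, 30 min, 1, 2, 4 h. Plasma stored at -40 °C, quantified by LC/MS/MS; 24 rats per group.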
# [6] = Drug uptake in Sprague-Dawley rat brain at 0.5 mg/kg iv after 4 hrs; type: ADME, organism-based; parameters: dose 0.5 mg/kg, route intravenous; conditions: read-out: Drug uptake
# [7] = Drug uptake in Sprague-Dawley rat brain at 0.5 mg/kg ip after 2 hrs
# [8] = Tmax in Sprague-Dawley rat at 2 mg/kg, po; type: ADME, organism-based; parameters: dose 2 mg/kg, route oral; conditions: in vivo
# [9] = target: D(2) dopamine receptor (Homo sapiens) (UniProt P14416); assay: Displacement of [3H]N-Methylspiperone from human dopamine D2S receptor at 10 uM relative to control
# Sequence of D(2) dopamine receptor (Homo sapiens) (P14416 whole entry): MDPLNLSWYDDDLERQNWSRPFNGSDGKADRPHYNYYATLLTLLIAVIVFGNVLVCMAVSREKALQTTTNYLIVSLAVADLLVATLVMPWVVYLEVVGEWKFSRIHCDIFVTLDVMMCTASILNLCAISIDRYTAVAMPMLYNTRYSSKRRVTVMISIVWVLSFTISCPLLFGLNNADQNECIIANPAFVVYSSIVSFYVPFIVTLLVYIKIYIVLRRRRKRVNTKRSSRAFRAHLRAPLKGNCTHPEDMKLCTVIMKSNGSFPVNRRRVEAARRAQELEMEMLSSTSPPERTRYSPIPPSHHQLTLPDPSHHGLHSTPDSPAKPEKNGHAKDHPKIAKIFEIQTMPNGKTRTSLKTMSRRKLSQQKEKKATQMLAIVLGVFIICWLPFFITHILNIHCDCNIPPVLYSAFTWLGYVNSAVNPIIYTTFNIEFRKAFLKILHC
# Procedure, shortened: (§4)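 Outsourced CNS panel of 55 receptor binding assays run by Cerep. Compound tested at 10 μM, the default primary-binding concentration, with inhibition expressed relative to control. Inhibition above 50% taken as a significant effect.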
# [10] = target: 5-hydroxytryptamine receptor 2A (Homo sapiens) (UniProt P28223); assay: Displacement of [3H]ketanserin from human 5-HT2A receptor at 10 uM relative to control; procedure, shortened: as §1
# Sequence of 5-hydroxytryptamine receptor 2A (Homo sapiens) (P28223 whole entry): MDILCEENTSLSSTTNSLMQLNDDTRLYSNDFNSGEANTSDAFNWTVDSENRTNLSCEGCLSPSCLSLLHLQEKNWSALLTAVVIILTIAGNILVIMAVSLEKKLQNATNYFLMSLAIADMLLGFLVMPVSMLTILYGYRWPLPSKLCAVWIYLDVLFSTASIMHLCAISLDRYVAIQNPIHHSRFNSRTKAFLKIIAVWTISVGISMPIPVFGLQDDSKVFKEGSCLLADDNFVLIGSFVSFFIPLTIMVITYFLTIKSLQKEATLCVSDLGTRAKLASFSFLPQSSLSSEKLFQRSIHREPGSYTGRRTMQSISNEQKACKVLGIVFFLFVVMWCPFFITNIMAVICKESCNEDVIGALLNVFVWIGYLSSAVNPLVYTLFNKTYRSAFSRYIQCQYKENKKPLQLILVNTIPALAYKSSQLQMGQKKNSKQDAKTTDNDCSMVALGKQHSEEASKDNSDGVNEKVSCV
# [11] = species on record: Homo sapiens; assay: Inhibition of SKca channel (unknown origin) at 10 uM by [125I]apamin binding assay relative to control; procedure, shortened: as §1
# [12] = target: Sodium-dependent dopamine transporter (Homo sapiens, UniProt Q01959); assay: Inhibition of [3H]-DA uptake in human dopamine transporter expressed in HEK293 cells by scintillation counting; type: cell-based
# Sequence of Sodium-dependent dopamine transporter (Q01959 whole entry): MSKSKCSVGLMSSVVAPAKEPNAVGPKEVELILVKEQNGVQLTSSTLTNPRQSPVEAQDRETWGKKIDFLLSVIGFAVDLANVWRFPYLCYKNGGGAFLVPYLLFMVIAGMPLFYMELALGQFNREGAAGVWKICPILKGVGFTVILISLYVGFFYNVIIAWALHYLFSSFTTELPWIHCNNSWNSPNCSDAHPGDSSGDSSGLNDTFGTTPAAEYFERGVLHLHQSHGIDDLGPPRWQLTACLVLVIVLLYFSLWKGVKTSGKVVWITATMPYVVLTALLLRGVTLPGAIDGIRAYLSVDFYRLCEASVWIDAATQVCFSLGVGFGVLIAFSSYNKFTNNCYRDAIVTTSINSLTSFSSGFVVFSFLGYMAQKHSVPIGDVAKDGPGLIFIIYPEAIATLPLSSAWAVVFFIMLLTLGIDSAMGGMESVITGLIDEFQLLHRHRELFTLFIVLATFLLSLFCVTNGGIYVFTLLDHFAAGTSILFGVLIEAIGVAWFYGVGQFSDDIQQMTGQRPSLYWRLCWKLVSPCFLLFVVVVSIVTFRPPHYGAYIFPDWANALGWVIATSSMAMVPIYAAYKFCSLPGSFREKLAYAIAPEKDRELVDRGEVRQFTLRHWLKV
# [13] = AUC (0 to infinity) in Sprague-Dawley rat at 2 mg/kg, po; type: ADME, organism-based; parameters: dose 2 mg/kg, route oral, time infinity; conditions: plasma; procedure, shortened: as §3
# [14] = target: Melanocortin receptor 4 (Homo sapiens) (UniProt P32245); assay: Displacement of [125I] NDP-alpha-MSH from human MC4 receptor at 10 uM relative to control; procedure, shortened: as §4
# Sequence of Melanocortin receptor 4 (Homo sapiens) (P32245 whole entry): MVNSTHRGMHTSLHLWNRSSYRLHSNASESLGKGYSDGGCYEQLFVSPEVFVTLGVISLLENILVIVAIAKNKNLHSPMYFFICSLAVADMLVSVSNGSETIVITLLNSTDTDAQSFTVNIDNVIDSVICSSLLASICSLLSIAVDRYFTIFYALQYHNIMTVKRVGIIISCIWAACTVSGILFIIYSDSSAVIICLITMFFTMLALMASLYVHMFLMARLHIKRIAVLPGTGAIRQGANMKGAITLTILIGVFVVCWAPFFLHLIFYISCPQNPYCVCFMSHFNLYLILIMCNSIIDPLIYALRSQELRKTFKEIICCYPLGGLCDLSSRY
# [15] = Cmax in Sprague-Dawley rat at 2 mg/kg, po; type: ADME, organism-based; parameters: dose 2 mg/kg, route oral; conditions: in vivo; procedure, shortened: as §3
# [16] = Acute toxicity in KM mouse assessed as survival at 900 mg/kg, po up to 14 days (reference value: 100%); type: organism-based; parameters: dose 900 mg/kg, route oral; conditions: in vivo
# [17] = target: Sodium-dependent noradrenaline transporter (Homo sapiens, UniProt P23975); assay: Inhibition of [3H]-NE uptake in human norepinephrine transporter expressed in HEK293 cells by scintillation counting; type: cell-based
# Sequence of Sodium-dependent noradrenaline transporter (P23975 whole entry): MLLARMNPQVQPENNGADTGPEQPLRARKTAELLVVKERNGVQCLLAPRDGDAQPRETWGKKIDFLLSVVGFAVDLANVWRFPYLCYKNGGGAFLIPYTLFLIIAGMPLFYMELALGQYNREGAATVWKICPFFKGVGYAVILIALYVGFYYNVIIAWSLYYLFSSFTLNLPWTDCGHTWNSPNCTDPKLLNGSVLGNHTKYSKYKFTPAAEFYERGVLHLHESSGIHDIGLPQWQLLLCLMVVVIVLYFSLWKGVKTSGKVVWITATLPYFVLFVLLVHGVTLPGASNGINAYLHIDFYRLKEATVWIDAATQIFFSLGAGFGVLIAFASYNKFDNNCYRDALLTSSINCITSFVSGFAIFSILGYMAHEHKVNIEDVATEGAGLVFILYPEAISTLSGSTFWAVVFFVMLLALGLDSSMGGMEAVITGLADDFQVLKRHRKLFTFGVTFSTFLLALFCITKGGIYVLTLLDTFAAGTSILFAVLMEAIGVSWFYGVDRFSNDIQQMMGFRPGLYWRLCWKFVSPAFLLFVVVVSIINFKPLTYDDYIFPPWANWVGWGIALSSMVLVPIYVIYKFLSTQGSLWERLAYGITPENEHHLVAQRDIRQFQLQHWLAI
# [18] = Elimination half life in Sprague-Dawley rat at 0.5 mg/kg, iv; type: ADME, organism-based; parameters: dose 0.5 mg/kg, route intravenous; conditions: in vivo, read-out: beta t1/2 (converted)
# Procedure, shortened: (§5)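 Male SD rats, fasted overnight until 6 h post-dose; single 0.5 mg/kg femoral-vein injection; blood drawn into heparin at 5, 15, 30 min, 1, 2 and 4 h; plasma stored at -40 °C; drug levels by LC/MS/MS; noncompartmental parameters.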
# [19] = target: L-type calcium channel, verapamil binding site (Homo sapiens, UniProt O60840+Q01668+Q13698+Q13936); assay: Inhibition of human L-type calcium channel verapamil binding site at 10 uM by [3H]D88 binding assay relative to control; procedure, shortened: as §1
# [20] = target: 5-hydroxytryptamine receptor 2B (Homo sapiens) (UniProt P41595); assay: Displacement of [125I] (+/-)DOI from human 5-HT2B receptor at 10 uM relative to control; procedure, shortened: as §4
# Sequence of 5-hydroxytryptamine receptor 2B (Homo sapiens) (P41595 whole entry): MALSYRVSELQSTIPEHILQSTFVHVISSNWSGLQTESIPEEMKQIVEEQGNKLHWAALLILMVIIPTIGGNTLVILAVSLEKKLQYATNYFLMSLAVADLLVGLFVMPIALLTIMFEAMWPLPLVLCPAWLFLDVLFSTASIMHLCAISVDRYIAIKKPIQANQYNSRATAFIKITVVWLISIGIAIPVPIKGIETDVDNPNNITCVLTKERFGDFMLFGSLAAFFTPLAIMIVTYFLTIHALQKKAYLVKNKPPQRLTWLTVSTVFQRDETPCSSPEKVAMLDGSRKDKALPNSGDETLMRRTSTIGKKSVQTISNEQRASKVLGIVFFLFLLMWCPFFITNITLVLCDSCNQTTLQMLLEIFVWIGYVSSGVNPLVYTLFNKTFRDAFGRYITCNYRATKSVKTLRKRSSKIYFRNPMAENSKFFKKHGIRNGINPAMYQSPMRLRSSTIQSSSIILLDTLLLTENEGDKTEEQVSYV
# [21] = test system: Salmonella typhimurium; assay: Mutagenic activity in Salmonella typhimurium TA98 assessed as number of reversion mutation at 30 ug/plate; type: toxicity, organism-based; conditions: salmonella enterica subsp. enterica serovar typhimurium; procedure, shortened: as §2
# [22] = test system: Salmonella typhimurium; assay: Mutagenic activity in Salmonella typhimurium TA100 assessed as number of reversion mutation at 100 ug/plate; type: toxicity, organism-based; conditions: salmonella enterica subsp. enterica serovar typhimurium; procedure, shortened: as §2
# [23] = target: D(1A) dopamine receptor (Homo sapiens) (UniProt P21728); assay: Displacement of [3H]SCH23390 from human dopamine D1 receptor at 10 uM relative to control; procedure, shortened: as §4
# Sequence of D(1A) dopamine receptor (Homo sapiens) (P21728 whole entry): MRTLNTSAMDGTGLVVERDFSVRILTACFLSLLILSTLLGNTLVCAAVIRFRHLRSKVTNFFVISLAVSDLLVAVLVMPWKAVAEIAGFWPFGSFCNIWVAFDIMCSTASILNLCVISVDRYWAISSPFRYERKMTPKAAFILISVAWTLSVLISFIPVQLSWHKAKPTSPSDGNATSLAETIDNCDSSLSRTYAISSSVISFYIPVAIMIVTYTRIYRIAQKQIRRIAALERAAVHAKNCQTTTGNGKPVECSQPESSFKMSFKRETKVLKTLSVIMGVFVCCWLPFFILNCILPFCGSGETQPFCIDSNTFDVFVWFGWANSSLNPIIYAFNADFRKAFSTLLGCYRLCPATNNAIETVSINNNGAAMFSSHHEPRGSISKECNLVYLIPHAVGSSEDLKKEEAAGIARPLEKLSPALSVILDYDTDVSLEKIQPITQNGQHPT
# [24] = test system: Salmonella typhimurium; assay: Mutagenic activity in Salmonella typhimurium TA100 assessed as number of reversion mutation at 10 ug/plate; type: toxicity, organism-based; conditions: salmonella enterica subsp. enterica serovar typhimurium; procedure, shortened: as §2
# [25] = target: Neuromedin-K receptor (Homo sapiens) (UniProt P29371); assay: Displacement of [3H]-SR142801 from human NK3 receptor at 10 uM relative to control; procedure, shortened: as §4
# [26] = target: Muscarinic acetylcholine receptor M3 (Homo sapiens) (UniProt P20309); assay: Displacement of [3H]4-DAMP from human muscarinic M3 receptor at 10 uM relative to control; procedure, shortened: as §4
# Sequence of Muscarinic acetylcholine receptor M3 (Homo sapiens) (P20309 whole entry, looked up): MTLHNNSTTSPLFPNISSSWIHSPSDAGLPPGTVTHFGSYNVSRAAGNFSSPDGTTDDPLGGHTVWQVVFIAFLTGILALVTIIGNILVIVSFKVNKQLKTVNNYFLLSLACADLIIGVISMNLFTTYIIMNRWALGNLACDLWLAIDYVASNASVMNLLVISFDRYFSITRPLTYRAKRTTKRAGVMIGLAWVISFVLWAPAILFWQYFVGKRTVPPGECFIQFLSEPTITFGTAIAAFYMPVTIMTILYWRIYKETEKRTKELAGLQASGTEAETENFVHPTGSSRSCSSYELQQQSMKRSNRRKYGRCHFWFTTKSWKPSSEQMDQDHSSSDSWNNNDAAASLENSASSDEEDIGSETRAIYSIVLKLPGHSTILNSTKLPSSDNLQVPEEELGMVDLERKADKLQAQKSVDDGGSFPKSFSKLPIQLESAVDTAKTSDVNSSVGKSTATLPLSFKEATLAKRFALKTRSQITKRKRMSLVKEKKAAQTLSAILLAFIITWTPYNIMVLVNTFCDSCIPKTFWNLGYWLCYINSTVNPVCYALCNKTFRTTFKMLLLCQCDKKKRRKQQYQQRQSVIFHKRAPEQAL
# [27] = target: Cholecystokinin receptor type A (Homo sapiens) (UniProt P32238); assay: Displacement of [125I]CCK-8s from human CCKA at 10 uM relative to control; procedure, shortened: as §4
# Sequence of Cholecystokinin receptor type A (Homo sapiens) (P32238 whole entry): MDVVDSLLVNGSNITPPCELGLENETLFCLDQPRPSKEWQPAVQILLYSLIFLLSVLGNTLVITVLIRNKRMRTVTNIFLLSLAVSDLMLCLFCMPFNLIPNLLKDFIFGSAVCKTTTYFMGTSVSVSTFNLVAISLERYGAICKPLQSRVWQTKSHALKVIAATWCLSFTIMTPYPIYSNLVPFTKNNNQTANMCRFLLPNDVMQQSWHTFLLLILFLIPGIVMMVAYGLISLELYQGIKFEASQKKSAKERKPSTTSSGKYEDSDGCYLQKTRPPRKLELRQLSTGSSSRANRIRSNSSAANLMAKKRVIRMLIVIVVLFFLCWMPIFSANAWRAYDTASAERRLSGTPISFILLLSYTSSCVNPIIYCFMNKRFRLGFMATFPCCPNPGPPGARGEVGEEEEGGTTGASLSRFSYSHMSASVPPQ
# [28] = test system: Rattus norvegicus; assay: Antidepressant activity in po dosed rat assessed as reduction in immobility time by forced swimming test; type: functional, organism-based
# Procedure, shortened: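 Male rats dosed orally at 5, 10 or 20 mg/kg alongside vehicle and venlafaxine 30 mg/kg PO groups. 1 h post-dose, each rat placed in a glass cylinder (40 cm × 18 cm) holding 15 cm of 25 ± 1 °C water. Immobility time recorded over a 6 min trial; significant main effects followed by post hoc Fisher's test.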
# [29] = Apparent oral clearance in Sprague-Dawley rat at 2 mg/kg, po; type: ADME, organism-based; parameters: dose 2 mg/kg, route oral; conditions: in vivo; procedure, shortened: as §3
# [30] = Drug uptake in Sprague-Dawley rat plasma at 0.5 mg/kg iv after 4 hrs; type: ADME, organism-based; parameters: dose 0.5 mg/kg, route intravenous; procedure, shortened: as §5
# [31] = target: Histamine H2 receptor (Homo sapiens) (UniProt P25021); assay: Displacement of [125I]APT from human histamine H2 receptor at 10 uM relative to control; procedure, shortened: as §4
# [32] = Drug uptake in Sprague-Dawley rat brain at 0.5 mg/kg ip after 0.08 hrs
# [33] = Elimination half life in Sprague-Dawley rat at 2 mg/kg, po; type: ADME, organism-based; parameters: dose 2 mg/kg, route oral; conditions: in vivo, read-out: beta t1/2 (converted)
# [34] = Drug uptake in Sprague-Dawley rat brain at 0.5 mg/kg ip after 0.25 hrs
# [35] = target: 5-hydroxytryptamine receptor 5A (Homo sapiens) (UniProt P47898); assay: Displacement of [3H]LSD from human 5-HT5A receptor at 10 uM relative to control; procedure, shortened: as §4
# Sequence of 5-hydroxytryptamine receptor 5A (Homo sapiens) (P47898 whole entry): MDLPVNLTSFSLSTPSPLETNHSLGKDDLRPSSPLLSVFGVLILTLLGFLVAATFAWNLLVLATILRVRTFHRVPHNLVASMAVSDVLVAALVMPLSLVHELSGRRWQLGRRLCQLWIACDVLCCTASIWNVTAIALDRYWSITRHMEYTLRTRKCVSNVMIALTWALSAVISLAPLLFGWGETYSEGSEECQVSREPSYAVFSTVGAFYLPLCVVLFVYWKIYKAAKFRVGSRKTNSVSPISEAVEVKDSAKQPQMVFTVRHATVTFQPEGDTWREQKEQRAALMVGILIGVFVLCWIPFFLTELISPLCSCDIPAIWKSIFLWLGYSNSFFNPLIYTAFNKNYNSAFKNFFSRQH
smiles,measurement,setting,value
CN(C)CCC(c1ccc(Cl)c(Cl)c1)N1CCOCC1 (stereo not given),Kp at 2 h,[1],16.4
same,inhibition,[2],2.6%
same,Activity,[3],31
same,Activity,[4],41
same,Vz/F,[5],8.3 L/kg
same,concentration at 4 h,[6],42.2 ng/mL
same,concentration at 2 h,[7],178 ng/mL
same,Tmax,[8],0.5 h
same,inhibition,[9],4%
same,inhibition,[10],32.1%
same,inhibition,[11],-3.8%
same,pIC50,[12],6.61
same,AUC(0-inf),[13],80 ng·h/mL
same,inhibition,[14],0.8%
same,Cmax,[15],26.8 ng/mL
same,survival at 336 h,[16],40%
same,pIC50,[17],6.32
same,half-life,[18],1 h
same,inhibition at 10 µM,[19],41.8%
same,inhibition,[20],19.2%
same,Activity,[21],36
same,Activity,[22],74
same,inhibition,[23],2.2%
same,Activity,[24],75
same,inhibition,[25],-0.5%
same,inhibition,[26],20.6%
same,inhibition,[27],1%
same,inhibition,[28],Dose-dependent effect
same,CL/F,[29],417 mL/min/kg
same,concentration at 4 h,[30],3.7 ng/mL
same,inhibition,[31],-8%
same,concentration at 0.08 h,[32],1120 ng/mL
same,half-life,[33],4.5 h
same,concentration at 0.25 h,[34],925 ng/mL
same,inhibition,[35],1.4%
